Data on two compounds can be found in paper PMC4216208 (Journal of Medicinal Chemistry, 2014).

Data set [1] has as its system HEK 293T/17 cells. The experiment in a line: Mitochondrial-uncoupling assay. The data set is classed as cell-based, human. As to conditions: 50 μM compound, TMRE staining. The method in brief:
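HEK 293T/17 cells were trypsinised and suspended at 1−2 × 10^6 cells/mL in DMEM with 10% FBS, then given test compound (50 μM) or DMSO for 30 min at 37 °C. TMRE (~450 nM final) was added for 30 min in the dark at 37 °C. Cells were washed twice in 0.2% BSA/PBS, resuspended, and read by plate fluorescence (em 575 nm). Unstained and DMSO controls were included; mean ± sd, n = 3.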

For data set [2], the system named is C. elegans. The experiment in a line: Bioaccumulation in C. elegans. The format is in vitro ADME, Caenorhabditis elegans. As to conditions: for accumulation in C. elegans (in words): late-stage L4 worms, 10 μM (2 nmol/mg worm), 6 h, LC-MS of homogenates. The method in brief:
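Synchronised C. elegans grown to late L4 on E. coli OP50 at 25 °C for 40 h, water-washed, and suspended in M9 at ~5−10 worms/μL. Dosed at 10 μM final (~2 nmol/mg worm) from DMSO stock, 6 or 12 h at rt. Washed in 0.1% SDS then water, frozen, lyophilised, weighed, extracted into cold MeOH/MeCN with internal standard. Quantified by LC-ESI-MS against blank-worm calibration; mean ± sd, n = 3.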

The test system of data set [3] is C. elegans. The experiment in a line: Metabolism of closantel in C. elegans. The data set is classed as in vitro ADME, Caenorhabditis elegans.
For data set [4], the system named is O. volvulus L3 larvae. As to conditions: 100 μM; cited from earlier work.
In data set [5] the target is T1, OvCHT1 (Onchocerca volvulus, UniProt Q25615).
T1 sequence (Q25615 22-497): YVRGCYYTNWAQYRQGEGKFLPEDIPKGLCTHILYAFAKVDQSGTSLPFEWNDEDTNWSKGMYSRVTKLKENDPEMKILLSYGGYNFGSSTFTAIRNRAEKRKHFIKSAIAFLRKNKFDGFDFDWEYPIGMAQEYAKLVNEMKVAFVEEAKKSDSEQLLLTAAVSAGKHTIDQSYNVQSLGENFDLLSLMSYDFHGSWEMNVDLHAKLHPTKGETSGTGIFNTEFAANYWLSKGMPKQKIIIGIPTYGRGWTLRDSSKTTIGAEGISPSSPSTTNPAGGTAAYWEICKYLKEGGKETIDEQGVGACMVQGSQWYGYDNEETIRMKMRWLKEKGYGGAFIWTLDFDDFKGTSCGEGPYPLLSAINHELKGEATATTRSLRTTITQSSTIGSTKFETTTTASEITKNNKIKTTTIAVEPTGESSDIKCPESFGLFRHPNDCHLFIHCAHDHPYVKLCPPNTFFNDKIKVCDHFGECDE
Nature of the data set: O. volvulus chitinase. The data set is classed as biochemical. As to conditions: 10 μM final concentration, relative to control (0.5% DMSO in water).

Data set [6] has as its target T2, BmCHT1 (Brugia malayi, UniProt P29030).
T2 sequence (P29030 23-504): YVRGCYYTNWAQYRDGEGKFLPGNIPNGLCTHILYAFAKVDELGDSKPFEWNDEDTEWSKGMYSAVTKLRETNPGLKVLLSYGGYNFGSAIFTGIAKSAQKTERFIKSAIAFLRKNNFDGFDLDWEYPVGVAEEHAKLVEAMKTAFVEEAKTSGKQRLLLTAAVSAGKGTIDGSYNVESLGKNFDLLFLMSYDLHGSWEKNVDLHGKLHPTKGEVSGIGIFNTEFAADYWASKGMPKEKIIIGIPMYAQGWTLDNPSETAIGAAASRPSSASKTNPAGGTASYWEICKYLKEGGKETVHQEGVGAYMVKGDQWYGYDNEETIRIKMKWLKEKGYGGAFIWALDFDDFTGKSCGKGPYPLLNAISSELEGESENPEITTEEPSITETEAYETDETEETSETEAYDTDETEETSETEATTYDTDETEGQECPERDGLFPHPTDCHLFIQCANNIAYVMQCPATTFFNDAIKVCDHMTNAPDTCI
Nature of the data set: Chitinase activity assay, Brugia malayi chitinase. The data set is classed as biochemical. As to conditions: 10 μM final concentration.

In data set [7] the test system is EhCHT1. Nature of the data set: Chitinase activity assay, Entamoeba histolytica chitinase. The format is biochemical. As to conditions: 10 μM final concentration.
Data set [8] concerns the target T3, PfCHT1 (Plasmodium falciparum, UniProt Q8I4R4).
T3 sequence (Q8I4R4 29-378): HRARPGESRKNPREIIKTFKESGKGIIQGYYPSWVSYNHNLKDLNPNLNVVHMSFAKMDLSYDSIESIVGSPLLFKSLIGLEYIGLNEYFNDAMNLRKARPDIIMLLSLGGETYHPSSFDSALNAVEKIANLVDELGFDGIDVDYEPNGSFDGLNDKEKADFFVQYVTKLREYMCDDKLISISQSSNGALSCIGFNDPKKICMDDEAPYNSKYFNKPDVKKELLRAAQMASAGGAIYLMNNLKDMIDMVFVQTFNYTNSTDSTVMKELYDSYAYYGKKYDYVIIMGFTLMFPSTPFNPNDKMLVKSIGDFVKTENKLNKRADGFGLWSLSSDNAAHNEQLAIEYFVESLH
The experiment in a line: Chitinase activity assay, Plasmodium falciparum chitinase. The data set is classed as biochemical. As to conditions: 10 μM final concentration.

Data set [9] has as its system O. volvulus L3 larvae. Nature of the data set: O. volvulus L3 molting inhibition. The format is cell-based, Onchocerca volvulus. As to conditions: 24 h preincubation, molting assessed day 6.
In data set [10] the test system is HEK 293T/17 cells. The experiment in a line: Cell viability assay. The data set is classed as cell-based, human. As to conditions: 1 and 10 μM, 24 h, MTS assay. The method in brief: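 HEK 293T/17 cells (2 × 10^4) plated and held 24 h at 37 °C, then exposed to test compound at 1 and 10 μM final. Viability was read by MTS at 0.5 and 24 h after treatment.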
For orientation: Formazan colour is commonly taken as a measure of viable cells.

As to `Cc1cc(C(C#N)c2ccc(Cl)cc2)c(Cl)cc1NC(=O)c1cc(I)cc(I)c1O` (stereo not drawn) [Compound 1, closantel], the “mitochondrial-uncoupling (protonophoric) activity” value in [1] is on record as “mitochondrial-uncoupling activity”. Further, the “accumulation in C. elegans (in words)” value in data set [2] is on record as “accumulated in C. elegans”. Further, in data set [3], the “sulfation, glycosylation and glucuronidation of the salicylate moiety in C. elegans homogenates” value is listed as “not observed”. Also, in [3] (minor pathway, forms two monoiodoclosantel isomers), the “primary metabolic pathway in C. elegans” value is given as “reductive deiodination”. In addition, the “effect on molting of O. volvulus L3 to L4 larvae” value in [4] is listed as “inhibit the molting”.
As to `O=C(Nc1ccc(Oc2ccc(Cl)cc2)c(Cl)c1)c1cc(I)cc(I)c1O` [Compound 3m, rafoxanide, reference compound], in data set [5], the “inhibition of OvCHT1 at single concentration” value was “complete inhibition”. Further, in data set [6], the “inhibition of BmCHT1 at single concentration” value is listed as “sparing”. The “inhibition of EhCHT1 at single concentration” value in data set [7] is “sparing”. Further, the “inhibition of PfCHT1 at single concentration” value in data set [8] was “sparing”. For the same compound, the “mitochondrial-uncoupling (protonophoric) activity” value in data set [1] is on record as “good mitochondrial-uncoupling activity”. In data set [2] (at 6 and 12 h, initial dose 2 nmol/mg worm), the “worm level as share of the initial dose” value was above 75%. Further, in data set [2], the “accumulation in C. elegans (in words)” value is “accumulated in C. elegans”. Also, in data set [9] (1 μM), the “inhibition of O. volvulus L3 molting” value is reported as “up to 84%”. In addition, in data set [9] (10 μM), the “effect on O. volvulus L3 molting” value is given as “completely abolished molting”. Moreover, the “effect on cell viability of HEK 293T/17 cells” value in [10] is “no considerable effect on cell viability”.
